{"data": "Measurements of several laboratories", "effect on": "cell growth or viability", "note": "Lines come from different studies, so protocols differ."}
{"Structure (SMILES)": "Cc1cc(C)cc(COc2cc3c(cc2OCc2cc(C)cc(C)c2)C2CC(O)(Cc4cn(CCOCCOCCOCCNC(=O)CNc5ccc6c(c5)C(=O)N(C5CCC(=O)NC5=O)C6=O)nn4)CC(C)N2CC3)c1 (stereo not shown)", "cell line": "ASPC1", "technique": "MTT", "endpoint": "IC50", "value": "> 5000 nM"}
{"Structure (SMILES)": "CCCCc1nc(Cl)c(CO)n1Cc1ccc(-c2ccccc2-c2nn[nH]n2)cc1", "cell line": "WI-38", "technique": "MTT", "time": "72 h", "endpoint": "EC50", "value": "9000 nM"}
{"Structure (SMILES)": "N=C(N)c1ccc(OCCCCCOc2ccc(C(=N)N)cc2)cc1", "cell line": "HaCaT", "technique": "MTS", "tested at": "20 µM", "time": "24 h", "endpoint": "inhibition", "value": "11.2%"}
{"Structure (SMILES)": "CC(C)=CCC[C@](C)(O)[C@H]1CC[C@]2(C)[C@@H]1[C@H](O)C[C@@H]1[C@@]3(C)CC[C@H](O[C@@H]4O[C@H](CO)[C@@H](O)[C@H](O)[C@H]4O[C@@H]4O[C@H](CO)[C@@H](O)[C@H](O)[C@H]4O)C(C)(C)[C@@H]3CC[C@]12C", "cell line": "NCI-H358", "technique": "MTT", "time": "72 h", "endpoint": "IC20", "value": "> 100000 nM"}
{"Structure (SMILES)": "Cc1cc(C)cc(COc2cc3c(cc2OCc2cc(C)cc(C)c2)C2CC(O)(Cc4cn(CCOCCOCCOCCNC(=O)CNc5cccc6c5C(=O)N(C5CCC(=O)NC5=O)C6=O)nn4)CC(C)N2CC3)c1 (stereo not shown)", "cell line": "ASPC1", "technique": "MTT", "endpoint": "IC50", "value": "3210 nM"}
{"Structure (SMILES)": "COc1cc(Nc2nccc(-c3cnn4nc(OC)ccc34)n2)cc(C(F)(F)F)c1", "cell line": "RERF-LC-MS", "technique": "ATP luminescence", "endpoint": "IC50", "value": "590 nM"}
{"Structure (SMILES)": "Cc1cc(C)cc(COc2cc3c(cc2OCc2cc(C)cc(C)c2)[C@H]2C[C@](O)(Cc4cn(-c5ccccc5)nn4)C[C@H](C)N2CC3)c1", "cell line": "ASPC1", "technique": "MTT", "endpoint": "IC50", "value": "593 nM"}
{"Structure (SMILES)": "COc1cc(-c2ccc(-c3ccc(C(=N)N)nc3)s2)cc(OC)c1OC", "cell line": "SNB-19", "technique": "SRB", "endpoint": "GI50", "value": "4730 nM"}
{"Structure (SMILES)": "Cc1cc(C)cc(COc2cc3c(cc2OCc2cc(C)cc(C)c2)[C@H]2C[C@](O)(Cc4cn(CCOCCOCCOCCNC(=O)[C@@H](CC(C)C)NC(=O)[C@@H](O)[C@H](N)Cc5ccccc5)nn4)C[C@H](C)N2CC3)c1", "cell line": "ASPC1", "technique": "MTT", "endpoint": "IC50", "value": "630 nM"}
{"Structure (SMILES)": "CC(C)C[C@H](NC(=O)[C@H](Cc1ccccc1)NC(=O)c1cnccn1)B(O)O", "cell line": "KARPAS-299", "technique": "ATP luminescence", "endpoint": "IC50", "value": "5.2 nM"}
{"Structure (SMILES)": "Cc1cc(Nc2ncc(Cl)c(Nc3ccccc3S(=O)(=O)C(C)C)n2)c(OC(C)C)cc1C1CCNCC1", "cell line": "KARPAS-299", "technique": "MTT", "tested at": "0.55556 µg/mL", "time": "72 h", "endpoint": "inhibition", "value": "73.4%"}
{"Structure (SMILES)": "C=CC(=O)N1CCC[C@@H](n2nc(-c3ccc(Oc4ccccc4)cc3)c3c(N)ncnc32)C1", "cell line": "KU812", "time": "48 h", "endpoint": "GI50", "value": "3080 nM"}
{"Structure (SMILES)": "Cc1cn(CC(c2cn(C)c3ccccc23)c2cn(C)c3ccccc23)nn1", "cell line": "HaCaT", "technique": "MTS", "tested at": "20 µM", "time": "24 h", "endpoint": "inhibition", "value": "9.6%"}
{"Structure (SMILES)": "COc1ccc(-c2ccc(-c3ccc(C(=N)N)nc3)s2)cc1", "cell line": "SNB-19", "technique": "SRB", "endpoint": "GI50", "value": "1720 nM"}
{"Structure (SMILES)": "COC(=O)c1c(C)ncn1CC(c1c[nH]c2ccccc12)c1c[nH]c2ccccc12", "cell line": "HaCaT", "technique": "MTS", "tested at": "20 µM", "time": "24 h", "endpoint": "inhibition", "value": "9.7%"}
{"Structure (SMILES)": "Cc1cc(C)cc(COc2cc3c(cc2OCc2cc(C)cc(C)c2)[C@H]2C[C@](O)(Cc4cn(CC56CC7CC(CC(C7)C5)C6)nn4)C[C@H](C)N2CC3)c1", "cell line": "ASPC1", "technique": "MTT", "endpoint": "IC50", "value": "516 nM"}
{"Structure (SMILES)": "C[C@@H](Oc1cc(-c2cnn(C3CCNCC3)c2)cnc1N)c1c(Cl)ccc(F)c1Cl", "cell line": "KARPAS-299", "technique": "MTT", "tested at": "0.008 µg/mL", "time": "72 h", "endpoint": "inhibition", "value": "27.5%"}
{"Structure (SMILES)": "COC(C)(C)CCC[C@](C)(O)[C@H]1CC[C@]2(C)[C@@H]1[C@H](O)C[C@@H]1[C@@]3(C)CC[C@H](O)C(C)(C)[C@@H]3CC[C@]12C", "cell line": "NCI-H358", "technique": "MTT", "time": "72 h", "endpoint": "IC20", "value": "4480 nM"}
{"Structure (SMILES)": "Cc1cc(C)cc(COc2cc3c(cc2OCc2cc(C)cc(C)c2)[C@H]2C[C@](O)(Cc4cn(Cc5cc(C(F)(F)F)cc(C(F)(F)F)c5)nn4)C[C@H](C)N2CC3)c1", "cell line": "ASPC1", "technique": "MTT", "endpoint": "IC50", "value": "836 nM"}
{"Structure (SMILES)": "CCc1ncn(CC(c2c[nH]c3ccc(C)cc23)c2c[nH]c3ccc(C)cc23)c1C(=O)OC", "cell line": "HaCaT", "technique": "MTS", "tested at": "20 µM", "time": "24 h", "endpoint": "inhibition", "value": "23%"}
{"Structure (SMILES)": "C/C=C/C(=O)Nc1ccc(CCn2cc(C[C@@]3(O)C[C@@H]4c5cc(OCc6cc(C)cc(C)c6)c(OCc6cc(C)cc(C)c6)cc5CCN4[C@@H](C)C3)nn2)cc1", "cell line": "ASPC1", "technique": "MTT", "endpoint": "IC50", "value": "870 nM"}
{"Structure (SMILES)": "COC(=O)c1c(C)ncn1CC(c1c[nH]c2ccc(C)cc12)c1c[nH]c2ccc(C)cc12", "cell line": "HaCaT", "technique": "MTS", "tested at": "20 µM", "time": "24 h", "endpoint": "inhibition", "value": "12.2%"}
